The source of these data is ChEMBL document CHEMBL1126759, “Potent HIV protease inhibitors: the development of tetrahydrofuranylglycines as novel P2-ligands and pyrazine amides as P3-ligands” (J Med Chem, 1993).

Where only a bound is given, the exact number is not on record here.

Test [1] concerns the target Human immunodeficiency virus type 1 protease (Human immunodeficiency virus 1) (UniProt Q72874). In words: Tested for inhibitory concentration against spread of HIV-1 in MT-4 human T-lymphoid cells infected with IIIb isolate. The test is classed as functional, cell-based. The method in brief:
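MT-4 cells grown in RPMI-1640 with 10% inactivated FBS, 4 mM glutamine and penicillin/streptomycin at 37 °C under CO2. Cells were pretreated 24 h with serially diluted compound (DMSO stock), then infected at 250 000 cells/mL, MOI 0.01. Compound was refreshed every 2–3 days. CIC was read by anti-HIV-1 immunofluorescence (complete block of spread, 7–24 days) or p24 ELISA (>95% reduction).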

The target of test [2] is Human immunodeficiency virus type 1 protease (Human immunodeficiency virus 1, UniProt Q72874). The test is described as follows: Tested for inhibitory concentration against HIV-1 protease.
In test [3] the target is Human immunodeficiency virus type 2 pol protein (Human immunodeficiency virus 2, UniProt P88142). In words: Tested for inhibitory concentration against HIV-2 protease. The test is classed as functional. In a few lines: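 HIV-2 protease (ROD) purified the same way as HIV-1 protease, which was bacterially expressed; value reported as IC50.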
Chain of Human immunodeficiency virus type 2 pol protein (P88142 whole entry): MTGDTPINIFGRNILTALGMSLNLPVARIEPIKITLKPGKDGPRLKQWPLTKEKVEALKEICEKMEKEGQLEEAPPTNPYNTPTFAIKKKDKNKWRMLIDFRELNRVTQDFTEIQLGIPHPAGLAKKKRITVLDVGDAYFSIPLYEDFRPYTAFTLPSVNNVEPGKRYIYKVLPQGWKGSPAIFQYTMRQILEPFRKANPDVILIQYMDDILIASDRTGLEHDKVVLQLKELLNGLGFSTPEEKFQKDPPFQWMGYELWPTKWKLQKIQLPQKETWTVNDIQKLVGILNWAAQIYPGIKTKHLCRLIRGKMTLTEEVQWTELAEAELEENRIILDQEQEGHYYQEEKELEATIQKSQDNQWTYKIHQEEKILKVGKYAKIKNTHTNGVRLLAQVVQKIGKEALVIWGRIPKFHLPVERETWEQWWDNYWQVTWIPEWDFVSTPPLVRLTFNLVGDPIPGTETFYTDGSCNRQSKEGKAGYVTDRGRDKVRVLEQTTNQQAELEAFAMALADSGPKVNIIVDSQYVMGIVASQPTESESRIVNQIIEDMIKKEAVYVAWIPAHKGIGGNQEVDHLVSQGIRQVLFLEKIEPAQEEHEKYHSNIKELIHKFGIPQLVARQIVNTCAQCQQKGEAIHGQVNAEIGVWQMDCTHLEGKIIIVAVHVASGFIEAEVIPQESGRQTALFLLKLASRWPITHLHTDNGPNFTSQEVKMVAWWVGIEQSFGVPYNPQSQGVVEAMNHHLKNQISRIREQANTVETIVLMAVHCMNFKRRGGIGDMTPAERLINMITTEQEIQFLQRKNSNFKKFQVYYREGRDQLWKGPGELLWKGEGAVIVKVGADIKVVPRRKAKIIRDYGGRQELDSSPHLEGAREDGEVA

Regarding `CC(C)(C)NC(=O)[C@@H]1C[C@@H]2CCCC[C@@H]2CN1C[C@@H](O)[C@H](Cc1ccccc1)NC(=O)[C@@H](NC(=O)c1ccc2ccccc2n1)[C@@H]1CCSC1`, the IC95 in test [1] is above 200 nM. In addition, the IC50 in test [2] came to 3.3 nM.

`COC(=O)c1nc(Cl)c(N[C@H](C(=O)N[C@@H](Cc2ccccc2)[C@H](O)CN2C[C@H]3CCCC[C@H]3C[C@H]2C(=O)NC(C)(C)C)[C@H]2CCOC2)nc1N` showed a concentration for an effect of 95% (IC95) in test [1] of 3 nM. Moreover, the results for the 50% inhibitory concentration (IC50) in test [2] and in test [3] were 0.16 nM and 24.9 nM, respectively.

`CN(C)c1nc(N)c(C(=O)N[C@H](C(=O)N[C@@H](Cc2ccccc2)[C@H](O)CN2C[C@H]3CCCC[C@H]3C[C@H]2C(=O)NC(C)(C)C)[C@H]2CCOC2)nc1Cl`: in test [1], it took 25 nM to reach the 95% level (IC95). Also, the IC50 in test [2] turned out to be 0.24 nM.

Turning to `CC(C)(C)NC(=O)[C@@H]1C[C@@H]2CCCC[C@@H]2CN1C[C@@H](O)[C@H](Cc1ccccc1)NC(=O)[C@@H](NC(=O)c1ccc2ccccc2n1)[C@@H]1CCS(=O)(=O)C1`, the IC50 in test [2] was 39 nM.

For the compound `CC(C)(C)NC(=O)[C@@H]1C[C@@H]2CCCC[C@@H]2CN1C[C@@H](O)[C@H](Cc1ccccc1)NC(=O)[C@@H](NC(=O)c1ccc2ccccc2n1)C1CCOC1` (stereo partly specified), in test [1], the 95% effect concentration (IC95) was determined as 8 nM. Also, the IC50 in test [2] was determined as 0.054 nM; in test [3], 0.24 nM.

On to `CC(C)[C@H](NC(=O)c1cnc2ccccc2n1)C(=O)N[C@@H](Cc1ccccc1)[C@H](O)CN1C[C@H]2CCCC[C@H]2C[C@H]1C(=O)NC(C)(C)C`, for which half-maximal inhibition in test [2] (IC50) was put at 0.39 nM.

In test [1], `CN1CCN(c2ncc(C(=O)N[C@H](C(=O)N[C@@H](Cc3ccccc3)[C@H](O)CN3C[C@H]4CCCC[C@H]4C[C@H]3C(=O)NC(C)(C)C)[C@H]3CCOC3)nc2Cl)CC1` had an IC95 of 12 nM. The IC50 in test [2] came to 0.071 nM; in test [3], 0.18 nM.

`CC(C)[C@H](NC(=O)c1cc(=O)c2ccccc2o1)C(=O)N[C@@H](Cc1ccccc1)[C@H](O)CN1C[C@H]2CCCC[C@H]2C[C@H]1C(=O)NC(C)(C)C` had an IC95 in test [1] of 25 nM. Inhibition in test [2] was half-maximal at 0.15 nM (IC50).

`CN(C)c1ncc(C(=O)N[C@H](C(=O)N[C@@H](Cc2ccccc2)[C@H](O)CN2C[C@H]3CCCC[C@H]3C[C@H]2C(=O)NC(C)(C)C)[C@H]2CCOC2)nc1Cl` showed an IC95 in test [1] of 12 nM. The compound also showed a concentration for half-maximal inhibition (IC50) in test [2] of 0.06 nM.

`CC(C)(C)NC(=O)[C@@H]1C[C@@H]2CCCC[C@@H]2CN1C[C@@H](O)[C@H](Cc1ccccc1)NC(=O)[C@@H](NC(=O)c1cnc2ccccc2n1)[C@H]1CCOC1` returned an IC95 in test [1] of 12 nM. This compound registered an IC50 in test [2] of 0.12 nM.

Regarding `CC(C)(C)NC(=O)[C@@H]1C[C@@H]2CCCC[C@@H]2CN1C[C@@H](O)[C@H](Cc1ccccc1)NC(=O)[C@@H](NC(=O)c1ccc2ccccc2n1)C1CCOCC1`, half-maximal inhibition in test [2] (IC50) required 67.9 nM.

Take `CC(C)(C)NC(=O)[C@@H]1C[C@@H]2CCCC[C@@H]2CN1C[C@@H](O)[C@H](Cc1ccccc1)NC(=O)[C@@H](NC(=O)c1ccc2ccccc2n1)C1CCCC1`: 2.6 nM corresponded to half-maximal inhibition in test [2] (IC50).

The compound `CC(C)(C)NC(=O)[C@@H]1C[C@@H]2CCCC[C@@H]2CN1C[C@@H](O)[C@H](Cc1ccccc1)NC(=O)[C@@H](NC(=O)c1ccc2ccccc2n1)[C@@H]1CCOC1` returned an IC95 in test [1] of 100 nM. Moreover, the half-maximal inhibitory concentration (IC50) in test [2] was 5.4 nM.

In turn, `CC(C)[C@H](NC(=O)c1ccc2ccccc2n1)C(=O)N[C@@H](Cc1ccccc1)[C@H](O)CN1C[C@H]2CCCC[C@H]2C[C@H]1C(=O)NC(C)(C)C` gave an IC95 in test [1] of 100 nM. In addition, the IC50 in test [2] was determined as 0.7 nM; in test [3], 3.2 nM.

`CC(C)(C)NC(=O)[C@@H]1C[C@@H]2CCCC[C@@H]2CN1C[C@@H](O)[C@H](Cc1ccccc1)NC(=O)[C@H](CC(N)=O)NC(=O)c1ccc2ccccc2n1` yielded an IC95 in test [1] of 22 nM. The IC50 in test [3] is 0.5 nM.

As for `CC(C)(C)NC(=O)[C@@H]1C[C@@H]2CCCC[C@@H]2CN1C[C@@H](O)[C@H](Cc1ccccc1)NC(=O)[C@@H](NC(=O)c1ccc2ccccc2n1)[C@H]1CCS(=O)(=O)C1`, the IC50 in test [2] is 0.5 nM.

With `CC(C)(C)NC(=O)[C@@H]1C[C@@H]2CCCC[C@@H]2CN1C[C@@H](O)[C@H](Cc1ccccc1)NC(=O)[C@@H](NC(=O)c1cc(=O)c2ccccc2o1)[C@H]1CCOC1`, the IC95 in test [1] is 25 nM. Moreover, it took 0.11 nM to reach half-maximal inhibition in test [2] (IC50).

For the compound `CC(C)(C)NC(=O)[C@@H]1C[C@@H]2CCCC[C@@H]2CN1C[C@@H](O)[C@H](Cc1ccccc1)NC(=O)[C@@H](NC(=O)c1cnccn1)[C@H]1CCOC1`, the IC50 in test [2] is 2.83 nM.

In test [1], `CC(C)(C)NC(=O)[C@@H]1C[C@@H]2CCCC[C@@H]2CN1C[C@@H](O)[C@H](Cc1ccccc1)NC(=O)[C@@H](NC(=O)c1ccc2ccccc2n1)[C@H]1CCSC1` came in with an IC95 of 50 nM. For the same compound, the midpoint of inhibition in test [2], the IC50, lay at 0.6 nM.

One may read the IC95 as the concentration at which the effect reaches the 95% level. Read a high IC95 as weaker potency. Usually IC50 stands for the concentration that inhibits the measured activity by half. A lower IC50 goes with inhibition by little substance.
